Results reported in ChEMBL document CHEMBL4732088, “Identification and optimization of piperlongumine analogues as potential antioxidant and anti-inflammatory agents via activation of Nrf2” (Eur J Med Chem, 2021).
The source made the active and inactive calls. The rule behind the calls is not given here.

Columns and labels:
PC-12 [1] = assay: Cytoprotective activity against 6-OHDA-induced neurotoxicity in rat PC12 cells assessed as reduction in LDH release at 5 to 20 uM preincubated for 24 hrs followed by 6-OHDA treatment by LDH assay; type: functional, cell-based; conditions: dose 5-20 µM
Summary of the method: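 PC12 cells pretreated with compound (5, 10, 20 μM) for 24 h, then H₂O₂ or 6-OHDA; membrane damage read as LDH leakage; mean ± SD of three independent experiments.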

PC-12 [2] = assay: Protection against 6-OHDA-induced oxidative damage in rat PC12 cells assessed as intracellular ROS level by measuring mean fluorescence intensity at 5 uM pretreated with compound followed by 6-OHDA stimulation by DCFH-DA staining based flow cytometry (reference value: 26327.34); type: functional
PC-12 [3] = assay: Protection against 6-OHDA-induced mitochondrial dysfunction in rat PC12 cells assessed as change in mitochondrial membrane potential loss at 10 uM pretreated with compound followed by 6-OHDA addition by JC-1 staining based flow cytometry (reference value: 26.8 %); type: functional
Summary of the method: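 Mitochondrial membrane potential in PC12 cells pretreated with compound (5, 10, 20 μM), then exposed to H₂O₂ (200 μM) or 6-OHDA (150 μM). JC-1 staining, red-to-green fluorescence shift read by flow cytometry. Mean ± SD, n = 3.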

PC-12 [4] = assay: Protection against 6-OHDA-induced apoptosis in rat PC12 cells assessed as early apoptotic cells at 10 uM incubated for 24 hrs by annexin V FITC/propidium iodide staining based flow cytometry (reference value: 19.2 %); type: functional
PC-12 [5] = assay: Protection against 6-OHDA-induced apoptosis in rat PC12 cells assessed as necrotic cells at 10 uM incubated for 24 hrs by annexin V FITC/propidium iodide staining based flow cytometry (reference value: 1.1 %); type: functional
PC-12 [6] = assay: Neuroprotective activity against H2O2-induced apoptosis in rat PC12 cells assessed as reduction in apoptotic nuclei at 5 to 20 uM pretreated with compound followed by H2O2 addition by Hoechst 33342 staining based fluorescence microscopy analysis; type: functional, cell-based; conditions: dose 5-20 µM
Summary of the method: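 PC12 cells pretreated with compound before H₂O₂ or 6-OHDA; nuclei stained with Hoechst 33342, imaged on a high-content system with phase-contrast views; apoptotic nuclei scored as bright condensed aggregates; n = 3.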

PC-12 [7] = assay: (§1) Prevention of 6-OHDA-induced calcium overload in rat PC12 cells assessed as reduction in intracellular free calcium by measuring mean fluorescence intensity at 5 uM pretreated with compound followed by 6-OHDA addition measured after 24 hrs by Fluo-3AM based fluorescence assay (reference value: 6708.18%); type: functional
PC-12 [8] = assay: as §1, with “20” for “5”; type: functional
[9] = molecular target: T1, Nuclear factor erythroid 2-related factor 2 (Rattus norvegicus) (UniProt O54968); assay: Activation of Nrf2 in rat PC12 cells assessed as increase in Nrf2 protein level at 20 uM after 3 hrs by Western blot analysis; type: cell-based; conditions: PC-12, filed as activator
T1 sequence (whole entry): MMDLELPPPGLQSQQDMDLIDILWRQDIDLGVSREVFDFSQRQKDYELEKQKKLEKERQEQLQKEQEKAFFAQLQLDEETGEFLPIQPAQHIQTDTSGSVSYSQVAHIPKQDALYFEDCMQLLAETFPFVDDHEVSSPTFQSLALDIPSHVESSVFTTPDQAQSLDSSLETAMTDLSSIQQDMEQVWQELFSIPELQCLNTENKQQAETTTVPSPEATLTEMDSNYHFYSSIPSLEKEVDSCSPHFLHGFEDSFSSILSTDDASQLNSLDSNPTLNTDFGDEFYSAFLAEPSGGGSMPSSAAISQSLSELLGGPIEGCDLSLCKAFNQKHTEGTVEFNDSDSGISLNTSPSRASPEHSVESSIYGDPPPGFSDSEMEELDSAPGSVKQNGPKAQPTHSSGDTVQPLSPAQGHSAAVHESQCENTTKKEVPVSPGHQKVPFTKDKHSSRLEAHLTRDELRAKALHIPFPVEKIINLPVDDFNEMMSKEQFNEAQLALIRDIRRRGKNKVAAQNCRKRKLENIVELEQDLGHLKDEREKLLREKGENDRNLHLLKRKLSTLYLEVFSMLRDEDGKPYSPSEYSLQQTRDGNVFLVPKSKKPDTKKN

[10] = molecular target: T1, Nuclear factor erythroid 2-related factor 2 (Rattus norvegicus); assay: Activation of Nrf2 in rat PC12 cells assessed as increase in GCLC protein level at 20 uM after 24 hrs by Western blot analysis; type: cell-based; conditions: PC-12, filed as activator
PC-12 [11] = assay: Neuroprotective activity against H2O2-induced cell death in rat PC12 cells at 20 uM preincubated for 30 mins in presence of brusatol followed by H2O2 stimulation and measured after 24 hrs by MTT assay; type: functional, cell-based; conditions: time 24.5 hrs
Summary of the method: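 PC12 cells incubated 30 min with compound (20 μM) plus brusatol (10 nM) or ZnPP (10 nM), then insult for 24 h (H₂O₂ stated as 150 μM); viability by MTT.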

[12] = molecular target: T2, Nuclear factor erythroid 2-related factor 2 (Mus musculus) (UniProt Q60795); assay: Activation of Nrf2 in mouse BV2 cells assessed as inhibition of LPS-induced IL-6 production at 5 to 20 uM by ELISA; type: cell-based; conditions: BV-2, filed as activator, dose 5-20 µM
T2 sequence (whole entry): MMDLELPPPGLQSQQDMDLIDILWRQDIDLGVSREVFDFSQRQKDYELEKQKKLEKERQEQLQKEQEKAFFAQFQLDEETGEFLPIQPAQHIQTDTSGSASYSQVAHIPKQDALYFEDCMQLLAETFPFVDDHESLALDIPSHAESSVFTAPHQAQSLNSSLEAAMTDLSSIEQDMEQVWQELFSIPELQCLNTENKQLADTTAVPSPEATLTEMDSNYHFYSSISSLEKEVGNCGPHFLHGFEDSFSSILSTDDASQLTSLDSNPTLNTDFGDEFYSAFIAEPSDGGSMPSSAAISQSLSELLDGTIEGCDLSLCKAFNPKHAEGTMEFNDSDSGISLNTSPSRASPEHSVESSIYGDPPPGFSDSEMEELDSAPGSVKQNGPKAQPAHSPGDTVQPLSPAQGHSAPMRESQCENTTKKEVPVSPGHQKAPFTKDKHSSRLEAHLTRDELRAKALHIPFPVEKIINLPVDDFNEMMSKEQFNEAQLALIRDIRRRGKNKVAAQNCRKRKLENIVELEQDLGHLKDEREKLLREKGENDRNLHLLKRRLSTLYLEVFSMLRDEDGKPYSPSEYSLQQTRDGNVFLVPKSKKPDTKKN
Summary of the method: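 BV2 microglia pretreated with compound, then LPS-stimulated; IL-6 quantified by ELISA kit; mean ± SD, n = 3.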

[13] = molecular target: T2, Nuclear factor erythroid 2-related factor 2 (Mus musculus); assay: Activation of Nrf2 in mouse BV2 cells assessed as upregulation of Nrf2 protein expression after 24 hrs by Western blot analysis; type: cell-based; conditions: BV-2, filed as activator, dose 5-20 µM
Summary of the method: (§2)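 BV2 microglia exposed to compound for 24 h over a concentration series; Nrf2, NQO1, HO-1, TrxR1, GCLM and GCLC protein levels read by Western blot.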

[14] = molecular target: T2, Nuclear factor erythroid 2-related factor 2 (Mus musculus); assay: Activation of Nrf2 in mouse BV2 cells assessed as upregulation of GCLM protein expression after 24 hrs by Western blot analysis; type: cell-based; conditions: BV-2, filed as activator, dose 5-20 µM; summary of the method: as §2
BV-2 = assay: Antiinflammatory activity in mouse BV2 cells transfected with control siRNA assessed as inhibition of LPS-induced IL-6 production at 20 uM pretreated with compound followed by LPS stimulation for 18 hrs

CCN(C)C(=O)N1CCN(C(=O)/C=C/c2ccc(F)cc2)C1=O was tested, and the Activity (PC-12 [1]) was “Active”, the Flu intensity (PC-12 [2]) was 18168.07 and the Activity (PC-12 [3]) was 16.3%. The Activity (PC-12 [4]) was 7.4%, the Activity (PC-12 [5]) was 1% and the Activity (PC-12 [6]) was “Active”. For the same compound, the Flu intensity (PC-12 [7]) was 4910.91, the Flu intensity (PC-12 [8]) was 4161.82 and the Activity [9] was “Active”. For the same compound, the Activity [10] was “Active”, the Activity (PC-12 [11]) was “inactive” and the Activity [12] was “Active”. The Activity [13] was “Dose-dependent effect”, the Activity [14] was “Dose-dependent effect” and the Activity (BV-2) was “Active”.
